Assay results as given in ChEMBL document CHEMBL2407075, “Sulphonamido-quinoxalines: search for anticancer agent” (Eur J Med Chem, 2013).

Assays:
Format in all cases: functional
[1] = test system: SW-620; test: Growth inhibition of human SW620 cells assessed as cell growth at 10^-4 M after 48 hrs by sulforhodamine B assay; details: SW-620, 48 h, read-out: Activity
[2] = test system: MOLT-4; test: Growth inhibition of human MOLT4 cells after 48 hrs by sulforhodamine B assay; details: MOLT-4, 48 h; for CC50: read-out: LC50 (the source's name)
Method in brief: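 Leukemia suspension cells in RPMI 1640 with 5% FBS and 2 mM L-glutamine were plated at 5000–40,000 cells/well and grown 24 h. Five concentrations (0.01–100 µM) were given for 48 h at 37 °C. Settled cells were fixed with 80% TCA (16% final) and SRB-stained, read at 515 nm. GI50 came from dose–response curves against time-zero and control plates.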

[3] = test system: SF-295; test: Growth inhibition of human SF295 cells assessed as cell growth at 10^-5 M after 48 hrs by sulforhodamine B assay; details: SF-295, 48 h, read-out: Activity
[4] = test system: MOLT-4; test: Growth inhibition of human MOLT4 cells assessed as cell growth at 10^-7 M after 48 hrs by sulforhodamine B assay; details: MOLT-4, 48 h, read-out: Activity
[5] = test system: NCI-H226; test: Growth inhibition of human NCI-H226 cells assessed as cell growth at 10^-6 M after 48 hrs by sulforhodamine B assay; details: NCI-H226, 48 h, read-out: Activity
[6] = test system: RXF 393; test: Growth inhibition of human RXF393 cells after 48 hrs by sulforhodamine B assay; details: RXF 393, 48 h; for CC50: read-out: LC50 (the source's name)
Method in brief: (§1)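 Adherent cells in RPMI 1640 with 5% FBS and 2 mM L-glutamine were plated at 5000–40,000 cells/well and grown 24 h. Five concentrations (0.01–100 µM, DMSO stock) were added for 48 h at 37 °C. Cells were fixed with cold TCA (10% final) and stained with SRB, read at 515 nm. GI50 came from log concentration–growth curves against time-zero and control plates.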

[7] = test system: T47D; test: Growth inhibition of human T47D cells assessed as cell growth at 10^-7 M after 48 hrs by sulforhodamine B assay; details: read-out: Activity
[8] = Growth inhibition of human HCC2998 cells assessed as cell growth at 10^-5 M after 48 hrs by sulforhodamine B assay; details: HCC 2998, 48 h, read-out: Activity
Method in brief: (§2)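 Five-dose screen at NCI. Cells in RPMI 1640 with 5% FBS and 2 mM L-glutamine, seeded at 5000–40,000 cells/well and grown 24 h at 37 °C, 5% CO2 before dosing, with time-zero plates TCA-fixed. Drug diluted from DMSO stock to 0.01, 0.1, 1, 10 and 100 µM final, 48 h. Cells fixed with cold TCA (10% final), stained with 0.4% SRB and read at 515 nm. Percent growth from Tz, control and test absorbances; GI50, TGI and LC50 from dose-response curves.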

[9] = test system: HT-29; test: Growth inhibition of human HT-29 cells assessed as cell growth at 10^-4 M after 48 hrs by sulforhodamine B assay; details: HT-29, 48 h, read-out: Activity; method in brief: as §2
[10] = test system: SF-268; test: Growth inhibition of human SF268 cells assessed as cell growth at 10^-7 M after 48 hrs by sulforhodamine B assay; details: SF-268, 48 h, read-out: Activity
[11] = test system: BT-549; test: Growth inhibition of human BT549 cells assessed as cell growth at 10^-4 M after 48 hrs by sulforhodamine B assay; details: BT-549, 48 h, read-out: Activity
Method in brief: (§3)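 Five-dose NCI-60 run (0.01, 0.1, 1, 10 and 100 µM, as 10-fold dilutions from a DMSO stock made at 400× the top final level). Cells were grown in RPMI 1640 with 5% FBS and 2 mM glutamine and plated for 24 h. They were then exposed for 48 h at 37 °C and 5% CO2. TCA fixation was followed by SRB staining with A515 read-out. Percent growth was taken relative to time-zero and control plates.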

[12] = test system: ACHN; test: Growth inhibition of human ACHN cells assessed as cell growth at 10^-4 M after 48 hrs by sulforhodamine B assay; details: read-out: Activity; method in brief: as §3
[13] = test system: OVCAR-4; test: Growth inhibition of human OVCAR4 cells assessed as cell growth at 10^-7 M after 48 hrs by sulforhodamine B assay; details: OVCAR-4, 48 h, read-out: Activity
[14] = test system: NCI-H23; test: Growth inhibition of human NCI-H23 cells assessed as cell growth at 10^-8 M after 48 hrs by sulforhodamine B assay; details: NCI-H23, 48 h, read-out: Activity
[15] = test system: SK-MEL-5; test: Growth inhibition of human SK-MEL-5 cells assessed as cell growth at 10^-4 M after 48 hrs by sulforhodamine B assay; details: SK-MEL-5, 48 h, read-out: Activity
[16] = test system: SK-OV-3; test: Growth inhibition of human SKOV3 cells assessed as cell growth at 10^-7 M after 48 hrs by sulforhodamine B assay; details: SK-OV-3, 48 h, read-out: Activity
[17] = Growth inhibition of human HCC2998 cells assessed as cell growth at 10^-7 M after 48 hrs by sulforhodamine B assay; details: HCC 2998, 48 h, read-out: Activity; method in brief: as §2
[18] = test system: M14; test: Growth inhibition of human M14 cells assessed as cell growth at 10^-6 M after 48 hrs by sulforhodamine B assay; details: M14, 48 h, read-out: Activity
[19] = Growth inhibition of human HCC2998 cells assessed as cell growth at 10^-4 M after 48 hrs by sulforhodamine B assay; details: HCC 2998, 48 h, read-out: Activity; method in brief: as §2
[20] = test system: IGROV-1; test: Growth inhibition of human IGROV1 cells after 48 hrs by sulforhodamine B assay; details: IGROV-1, 48 h; for CC50: read-out: LC50 (the source's name); method in brief: as §1
[21] = test system: U-251; test: Growth inhibition of human U251 cells assessed as cell growth at 10^-7 M after 48 hrs by sulforhodamine B assay; details: U-251, 48 h, read-out: Activity
[22] = test system: Malme-3M; test: Growth inhibition of human MALME-3M cells assessed as cell growth at 10^-7 M after 48 hrs by sulforhodamine B assay; details: read-out: Activity
[23] = test system: TK-10; test: Growth inhibition of human TK10 cells assessed as cell growth at 10^-4 M after 48 hrs by sulforhodamine B assay; details: TK-10, 48 h, read-out: Activity
[24] = test system: HCT-116; test: Growth inhibition of human HCT116 cells assessed as cell growth at 10^-5 M after 48 hrs by sulforhodamine B assay; details: HCT-116, 48 h, read-out: Activity; method in brief: as §2
[25] = test system: ACHN; test: Growth inhibition of human ACHN cells assessed as cell growth at 10^-6 M after 48 hrs by sulforhodamine B assay; details: read-out: Activity; method in brief: as §3
[26] = test system: RPMI-8226; test: Growth inhibition of human RPMI8226 cells assessed as cell growth at 10^-4 M after 48 hrs by sulforhodamine B assay; details: RPMI-8226, 48 h, read-out: Activity
[27] = test system: NCI-H226; test: Growth inhibition of human NCI-H226 cells assessed as cell growth at 10^-7 M after 48 hrs by sulforhodamine B assay; details: NCI-H226, 48 h, read-out: Activity
[28] = test system: MCF7; test: Growth inhibition of human MCF7 cells assessed as cell growth at 10^-6 M after 48 hrs by sulforhodamine B assay; details: MCF7, 48 h, read-out: Activity
[29] = test system: MOLT-4; test: Growth inhibition of human MOLT4 cells assessed as cell growth at 10^-4 M after 48 hrs by sulforhodamine B assay; details: MOLT-4, 48 h, read-out: Activity

Row | Compound | growth at 100 µM [1] [%] | CC50 [2] [µM] | growth at 10 µM [3] [%] | growth at 0.1 µM [4] [%] | growth at 1 µM [5] [%] | CC50 [6] [µM] | growth at 0.1 µM [7] [%] | growth at 10 µM [8] [%] | growth at 100 µM [9] [%] | growth at 0.1 µM [10] [%] | growth at 100 µM [11] [%] | growth at 100 µM [12] [%] | growth at 0.1 µM [13] [%] | growth at 0.01 µM [14] [%] | growth at 100 µM [15] [%] | growth at 0.1 µM [16] [%] | growth at 0.1 µM [17] [%] | growth at 1 µM [18] [%] | growth at 100 µM [19] [%] | TGI [20] [µM] | further results
1 | O=S(=O)(Nc1ccccn1)c1ccc2nc(-c3ccccc3)c(-c3ccccc3)nc2c1 | 59 | > 100 | -56 | 95 | 96 | > 100 | 85 | -14 | 24 | 91 | 49 | 62 | 102 | 95 | 41 | 98 | 100 | 98 | 64 | > 100 | GI50 [2]: 1.89 µM; GI50 [6]: 2.14 µM; CC50 [20]: > 100 µM; growth at 0.1 µM [21]: 97%; growth at 0.1 µM [22]: 107%; growth at 100 µM [23]: 54%; growth at 10 µM [24]: 1%; growth at 1 µM [25]: 94%; growth at 100 µM [26]: 27%; growth at 0.1 µM [27]: 95%; growth at 1 µM [28]: 87%; growth at 100 µM [29]: 48%
2 | O=S(=O)(Nc1ccc(Cl)cc1)c1ccc2nc(-c3ccccc3)c(-c3ccccc3)nc2c1 | 70 | > 100 | -53 | 94 | 101 | > 100 | 90 | 2 | 53 | 98 | 61 | 76 | 90 | 97 | 52 | 99 | 99 | 94 | 85 | > 100 | CC50 [20]: > 100 µM; growth at 0.1 µM [21]: 94%; growth at 0.1 µM [22]: 99%; growth at 100 µM [23]: 86%; growth at 10 µM [24]: 1%; growth at 1 µM [25]: 96%; growth at 100 µM [26]: 40%; growth at 0.1 µM [27]: 99%; growth at 1 µM [28]: 93%; growth at 100 µM [29]: 68%
